Assay results from article PMC3458188 (ACS nano, 2012).

Assays:
[1] = format: in vivo, athymic nude mice bearing MDA-MB-231 tumors; conditions: IP, Alexa 700-labelled KLAK PA
Summary of the method: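 Female athymic nude mice carried orthotopic MDA-MB-231 mammary tumours. Dialysed Alexa 700-conjugated PA (20 mg/kg, 1.8 mM; 2.5 μg dye) was given ip, ± 27 mg/kg coassembled PEG PA. Plasma was collected by tail bleed or terminal cardiac puncture, spun 10 000 rpm for 10 min, and read on a plate reader. Paraformaldehyde-fixed tissues were imaged as average radiant efficiency; n = 6 per time point.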

[2] = Complete blood count and metabolic profiling 24 h after PA administration; format: in vivo, mice; conditions: 24 h after administration
Summary of the method: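 Blood was drawn from mice 24 h after PA or PBS administration and sent to an external laboratory for complete blood count and metabolic profiling. Groups were compared by two-way ANOVA with Bonferroni post-tests.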

[3] = Small angle X-ray scattering; format: physicochemical; conditions: 2 mM; -1 indicative of cylinders, -2 possibly bundling
Summary of the method: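 Synchrotron SAXS used 15 keV X-rays from a double-crystal monochromator and an offset CCD to cover a wide angle range. Samples at 2 mM were held in 1.5 mm quartz capillaries; incident flux was about 10^12 photons/s. Intensity was plotted on a relative scale against q = (4π/λ) sin(θ/2).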

[4] = 1H diffusion ordered spectroscopy; format: physicochemical; conditions: DOSY, D2O, ambient temperature; 5 mM KLAK PA alone or 2.5 mM KLAK PA and 2.5 mM PEG PA
Summary of the method: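 Coassembled by dissolving each PA separately in HFIP, mixing at least 15 min, lyophilizing, redissolving in water and lyophilizing again. 1H DOSY at 600 MHz and ambient temperature in 99.9% D2O, at constant total PA of 5 mM (single PA) or 2.5 mM + 2.5 mM (mixed). 32 points were acquired with a 7 μs 90-degree pulse.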

[5] = Cryogenic and conventional TEM of nanostructures; format: physicochemical; conditions: cryo-TEM
Summary of the method: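 For conventional TEM, samples were drop-cast on carbon-coated copper grids and stained with 2% aqueous uranyl acetate. For cryo-TEM, grids were blotted at 95% humidity and plunged into liquid ethane. Both were imaged at 100 keV.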

Q: For palmitoyl-A4G3(KLAKLAK)2 [KLAK PA], which observed plasma half-lives ([1]; plasma fluorescence, mice) is on record?
A: Its observed plasma half-lives is “on the order of several hours”.

Q: And the “tissue localization of fluorescence” value ([1]; tumor bearing mice, IVIS)?
A: The value was “predominantly localized to liver and kidney”.

Q: What about the alkaline phosphatase levels ([2]; compared with PBS treated controls) of the same substance?
A: The alkaline phosphatase levels was “significantly lower”.

Q: What about the blood glucose levels ([2]; mice) of the same substance?
A: Its blood glucose levels is “significantly higher”.

Q: What about the “SAXS slope in the low-q range” value [3] of the same substance?
A: Its value is “approximately -2”.

Q: And the “diffusion coefficient of KLAK PA (peak at 2.83 ppm)” value [4]?
A: The value was 0.69×10^−10 m^2/s.

Q: And the fiber diameter [5]?
A: Its fiber diameter is “roughly 10 nm”.

Q: What about the fiber length [5] of the same substance?
A: The fiber length was “several hundred”.
